In ChEMBL document CHEMBL4387757, “Synthesis and molecular modeling of novel non-sulfonylureas as hypoglycemic agents and selective ALR2 inhibitors” (Bioorg Med Chem, 2019):

Key:
[1] = molecular target: T1, Aldo-keto reductase family 1 member B1 (Homo sapiens, UniProt P15121); assay: Inhibition of ALR2 (unknown origin) using sodium dl-glyceraldehyde as substrate preincubated for 10 mins followed by substrate addition by UV-spectrophotometry analysis
In short: (§1)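 Enzyme activity followed by UV spectrophotometry as the decrease in NADPH absorbance at 340 nm. Valproic acid served as positive control for ALR1, sorbinil for ALR2.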

Mus musculus [2] = assay: Antihyperglycemic activity in alloxan-induced diabetic BALB/c mouse model assessed as blood glucose level at 10 mg/kg measured immediately by glucometry analysis; assay type: functional
In short: (§2)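 Diabetic BALB/c mice; blood sampled before dosing (0 h) and again at 2, 4, 6 and 8 h to measure blood glucose (mg/dl). Values are means ± SEM from three trials.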

Mus musculus [3] = assay: Antihyperglycemic activity in alloxan-induced diabetic BALB/c mouse model assessed as blood glucose level at 10 mg/kg measured after 6 hrs by glucometry analysis; assay type: functional; in short: as §2
Mus musculus [4] = assay: Antihyperglycemic activity in alloxan-induced diabetic BALB/c mouse model assessed as blood glucose level at 10 mg/kg measured after 2 hrs by glucometry analysis; assay type: functional; in short: as §2
Mus musculus [5] = assay: Antihyperglycemic activity in alloxan-induced diabetic BALB/c mouse model assessed as blood glucose level at 10 mg/kg measured after 4 hrs by glucometry analysis; assay type: functional; in short: as §2
[6] = molecular target: Aldo-keto reductase family 1 member A1 (Homo sapiens, UniProt P14550); assay: Inhibition of ALR1 (unknown origin) using sodium d-glucoronate as substrate preincubated for 10 mins followed by substrate addition by UV-spectrophotometry analysis; in short: as §1
Sequence of Aldo-keto reductase family 1 member A1 (P14550 2-325 limits assumed): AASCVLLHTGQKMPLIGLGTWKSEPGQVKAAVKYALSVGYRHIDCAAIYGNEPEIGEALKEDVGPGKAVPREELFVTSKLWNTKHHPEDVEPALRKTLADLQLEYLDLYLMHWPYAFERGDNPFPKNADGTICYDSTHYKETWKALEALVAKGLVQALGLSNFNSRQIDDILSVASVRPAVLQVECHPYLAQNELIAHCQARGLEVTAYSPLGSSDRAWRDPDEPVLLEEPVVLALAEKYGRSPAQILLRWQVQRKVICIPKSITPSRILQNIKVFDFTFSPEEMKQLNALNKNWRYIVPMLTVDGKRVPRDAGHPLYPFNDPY

Mus musculus [7] = assay: Antihyperglycemic activity in alloxan-induced diabetic BALB/c mouse model assessed as reduction in blood glucose level at 10 mg/kg measured after 8 hrs by glucometry analysis relative to control; assay type: functional
In short: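 Diabetic BALB/c mice; blood glucose measured at 0 h and at 2, 4, 6 and 8 h. Percent inhibition of blood glucose was calculated at 8 h. Three trials.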

Mus musculus [8] = assay: Antihyperglycemic activity in alloxan-induced diabetic BALB/c mouse model assessed as blood glucose level at 10 mg/kg measured after 8 hrs by glucometry analysis; assay type: functional; in short: as §2
[9] = molecular target: T1, Aldo-keto reductase family 1 member B1; assay: Selectivity index, ratio of IC50 for ALR1 (unknown origin) to IC50 for ALR2 (unknown origin)

| SMILES | IC50 [1] [µM] | Activity (Mus musculus [2]) [mg/dL] | Activity (Mus musculus [3]) [mg/dL] | Activity (Mus musculus [4]) [mg/dL] | Activity (Mus musculus [5]) [mg/dL] | IC50 [6] [µM] | inhibition in vivo at 10 mg/kg (Mus musculus [7]) [%] | Activity (Mus musculus [8]) [mg/dL] | Ratio IC50 [9] |
| --- | --- | --- | --- | --- | --- | --- | --- | --- | --- |
| O=C(CN1C(=O)NC2(CCCCC2)C1=O)Nc1ccc(Cl)cc1Cl | 1.95 | 384 | 217 | 319 | 269 | 32.9 | 68.5 | 121 | 16.9 |
| O=C(CN1C(=O)NC2(C1=O)c1ccccc1-c1ccccc12)Nc1ccc(Br)cc1 | 0.93 | 452 | 173 | 331 | 218 | 30.3 | 81.1 | 85 | 32.6 |
| COc1ccc(NC(=O)CN2C(=O)NC3(C2=O)c2ccccc2-c2ccccc23)cc1 | 2.87 | 320 | 279 | 258 | 237 | 24.3 | – | 370 | 8.45 |
| Cc1ccc(NC(=O)CN2C(=O)NC3(C2=O)c2ccccc2-c2ccccc23)cc1 | 6.21 | 358 | 211 | 314 | 283 | 10.9 | 53.4 | 167 | 1.76 |
| O=C(CN1C(=O)NC2(C1=O)c1ccccc1-c1ccccc12)Nc1ccc(Cl)cc1 | 1.03 | 460 | 189 | 350 | 234 | 22.2 | 80.4 | 90 | 21.6 |
| CCOc1cc(CC(=O)N[C@@H](CC(C)C)c2ccccc2N2CCCCC2)ccc1C(=O)O [REPAGLINIDE] | – | 392 | 160 | 313 | 259 | – | 66.1 | 94 | – |
| O=C(CN1C(=O)NC2(C1=O)c1ccccc1-c1ccccc12)Nc1ccc(Cl)cc1Cl | 0.37 | 398 | 168 | 290 | 223 | 35.5 | 84.3 | 63 | 96 |
| O=C(CN1C(=O)NC2(CCCCC2)C1=O)Nc1ccc(Br)cc1 | 0.72 | 459 | 182 | 386 | 276 | 31.2 | 85.1 | 69 | 43.4 |
| COc1ccc(NC(=O)CN2C(=O)NC3(CCCCC3)C2=O)cc1 | 2.76 | 370 | 231 | 322 | 299 | 25.8 | 56.1 | 163 | 9.36 |
| O=C(CN1C(=O)NC2(CCCCC2)C1=O)Nc1ccc(Cl)cc1 | 1.13 | 406 | 170 | 347 | 242 | 20.7 | 79.2 | 85 | 18.3 |
| Cc1ccc(NC(=O)CN2C(=O)NC3(CCCCC3)C2=O)cc1 | 10.2 | 387 | 197 | 305 | 268 | 6.43 | 70.3 | 115 | 0.63 |
